Test results published in ChEMBL document CHEMBL1137462, “Indoloxypropanolamine analogues as 5-HT(1A) receptor antagonists” (Bioorg Med Chem Lett, 2007).

Columns and labels:
[1] = biological target: T1, 5-hydroxytryptamine receptor 1A (Homo sapiens, UniProt P08908); assay: Antagonist activity at human 5HT1A expressed in mouse LM(tK-) cells assessed as inhibition of 5-HT-stimulated [35S]GTP-gamma-S binding; format: functional, cell-based
T1 sequence (P08908 whole entry): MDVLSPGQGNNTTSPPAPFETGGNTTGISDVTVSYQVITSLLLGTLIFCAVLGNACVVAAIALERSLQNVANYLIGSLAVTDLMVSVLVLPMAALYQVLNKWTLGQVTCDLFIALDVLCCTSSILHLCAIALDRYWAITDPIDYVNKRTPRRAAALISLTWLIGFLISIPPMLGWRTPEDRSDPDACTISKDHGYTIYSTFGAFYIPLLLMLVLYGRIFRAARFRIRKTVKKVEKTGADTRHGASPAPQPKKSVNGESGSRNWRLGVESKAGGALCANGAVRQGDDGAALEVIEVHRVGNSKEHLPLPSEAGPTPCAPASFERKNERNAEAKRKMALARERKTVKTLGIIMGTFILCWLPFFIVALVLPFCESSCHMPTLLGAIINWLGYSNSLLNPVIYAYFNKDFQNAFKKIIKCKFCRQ
Outline: (§1)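 [35S]GTPγS binding in mouse LM(tk−) cells expressing the human 5-HT1A receptor, with binding stimulated by 300 nM 5-HT. Ki was calculated from inhibition of that stimulation. Maximal inhibition was expressed as a percentage of the stimulation produced by a maximal 5-HT concentration. Where Ki could not be obtained, inhibition was read at the highest accurately testable compound concentration.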

[2] = biological target: T2, 5-hydroxytryptamine receptor 1A (Homo sapiens) (UniProt P08908); assay: Antagonist activity at human 5HT1A expressed in mouse LM(tK-) cells assessed as maximal inhibition of 5-HT-stimulated [35S]GTPgammaS binding; format: functional, cell-based; design: scale not given: the % may be the effect or the level left
T2 sequence (whole entry): T1 sequence (P08908 whole entry)

[3] = biological target: T1, 5-hydroxytryptamine receptor 1A; assay: Displacement of [3H]DPAT from human 5HT1A receptor
Outline: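 Radioligand binding in vitro using cell lines expressing the human 5-HT1A receptor. Values are mean ± SEM of at least three determinations.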

[4] = biological target: T2, 5-hydroxytryptamine receptor 1A (Homo sapiens); assay: Antagonist activity at human 5HT1A expressed in mouse LM(tK-) cells assessed as inhibition of 5-HT-stimulated [35S]GTP-gamma-S binding at 10 uM; format: functional, cell-based; design: scale not given: the % may be the effect or the level left
Outline: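 Human 5-HT1A receptor expressed in mouse LM(tk-) cells. [35S]GTPγS binding was stimulated with 300 nM 5-HT, and inhibition was measured at a single compound concentration, the highest that could be accurately tested.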

[5] = biological target: T2, 5-hydroxytryptamine receptor 1A (Homo sapiens); assay: Antagonist activity at human 5HT1A expressed in mouse LM(tK-) cells assessed as maximal 5-HT-stimulated [35S]GTPgammaS binding relative to 5HT; format: functional, cell-based
[6] = biological target: T1, 5-hydroxytryptamine receptor 1A; assay: Antagonist activity at human 5HT1A expressed in mouse LM(tK-) cells assessed as 5-HT-stimulated [35S]GTPgammaS binding; format: functional, cell-based; outline: as §1
Rattus norvegicus [7] = assay: Blockade of 8-OH-DPAT-induced increase in serum corticosterone level in sc dosed Spargue-Dawley rat; format: functional
Outline: (§2)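 Male Sprague–Dawley rats received compound sc at 0.03–1.0 mg/kg, 15 min before 0.3 mg/kg sc 8-OH-DPAT. Rats were killed 1 h after the agonist. Serum corticosterone was measured with a 3H-corticosterone kit. Results are mean and standard error, n = 5 rats per group, with percent antagonism of the 8-OH-DPAT-induced rise.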

[8] = biological target: Beta-2 adrenergic receptor (Homo sapiens, UniProt P07550); assay: Binding affinity at human adrenergic beta2 receptor
Rattus norvegicus [9] = assay: Blockade of 8-OH-DPAT-induced increase in serum corticosterone level in Spargue-Dawley rat at 0.3 mg/kg, sc; format: functional; settings: route subcutaneous; outline: as §2
Rattus norvegicus [10] = assay: Blockade of 8-OH-DPAT-induced increase in serum corticosterone level in male Spargue-Dawley rat at 1.0 mg/kg, sc; format: functional; settings: route subcutaneous; outline: as §2
Rattus norvegicus [11] = assay: Blockade of 8-OH-DPAT-induced increase in serum corticosterone level in Spargue-Dawley rat at 0.03 mg/kg, sc; format: functional; settings: route subcutaneous; outline: as §2
[12] = biological target: Beta-1 adrenergic receptor (Homo sapiens, UniProt P08588); assay: Binding affinity at human adrenergic beta-1 receptor
Rattus norvegicus [13] = assay: Blockade of 8-OH-DPAT-induced increase in serum corticosterone level in Spargue-Dawley rat at 0.1 mg/kg, sc; format: functional; settings: route subcutaneous; outline: as §2

Beta-1 adrenergic receptor, sequence (P08588 whole entry): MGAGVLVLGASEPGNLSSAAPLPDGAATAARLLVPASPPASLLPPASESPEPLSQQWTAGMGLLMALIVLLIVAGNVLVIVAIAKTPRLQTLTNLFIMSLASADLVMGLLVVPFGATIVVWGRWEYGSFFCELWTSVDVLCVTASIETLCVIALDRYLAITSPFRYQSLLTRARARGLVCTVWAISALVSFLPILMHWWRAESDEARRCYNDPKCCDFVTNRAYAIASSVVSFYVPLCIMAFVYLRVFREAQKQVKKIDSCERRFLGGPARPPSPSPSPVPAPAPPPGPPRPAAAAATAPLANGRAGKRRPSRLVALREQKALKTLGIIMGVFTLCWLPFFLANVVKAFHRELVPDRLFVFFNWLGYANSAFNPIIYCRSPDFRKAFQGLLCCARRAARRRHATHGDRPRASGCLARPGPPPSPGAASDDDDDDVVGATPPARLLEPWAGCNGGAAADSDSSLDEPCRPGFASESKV
Beta-2 adrenergic receptor, sequence (P07550 whole entry): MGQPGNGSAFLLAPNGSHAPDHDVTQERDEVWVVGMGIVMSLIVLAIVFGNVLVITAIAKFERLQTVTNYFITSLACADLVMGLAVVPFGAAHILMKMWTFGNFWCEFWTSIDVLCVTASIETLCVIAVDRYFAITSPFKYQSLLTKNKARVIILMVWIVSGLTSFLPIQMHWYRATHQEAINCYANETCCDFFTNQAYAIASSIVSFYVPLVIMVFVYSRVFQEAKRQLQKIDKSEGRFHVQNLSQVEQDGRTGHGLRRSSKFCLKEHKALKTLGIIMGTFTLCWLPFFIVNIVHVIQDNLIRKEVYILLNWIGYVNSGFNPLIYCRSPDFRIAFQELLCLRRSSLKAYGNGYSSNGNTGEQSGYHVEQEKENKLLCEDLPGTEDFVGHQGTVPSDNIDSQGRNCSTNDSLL

Row | SMILES | Ki [1] [nM] | Activity [2] [%] | Ki [3] [nM] | further results
1 | CCC(CC)NCC(O)COc1cccc2[nH]ccc12 (configuration not stated) | 49.8 | 4.74 | 28.6 | –
2 | COC(CNC1CCCCC1)COc1cccc2[nH]ccc12 (configuration not stated) | – | – | 40.6 | Activity [4]: 36.2%
3 | COC(CNC12CC3CC(CC(C3)C1)C2)COc1cccc2[nH]ccc12 (configuration not stated) | – | – | 32 | Activity [4]: 28.9%
4 | OC(CNC12CC3CC(CC(C3)C1)C2)COc1ccc2[nH]ccc2c1 (configuration not stated) | – | – | 833 | –
5 | OC(CCOc1cccc2[nH]ccc12)CNC1CCCCC1 (configuration not stated) | – | – | 872 | –
6 | O[C@H](CNC12CC3CC(CC(C3)C1)C2)COc1cccc2[nH]ccc12 | 29.9 | 3.15 | 18.3 | –
7 | C[C@](O)(CNC12CC3CC(CC(C3)C1)C2)COc1cccc2[nH]ccc12 | – | – | 868 | –
8 | OC(CNC1CCCCC1)COc1ccc2[nH]ccc2c1 (configuration not stated) | – | – | > 3000 | –
9 | O[C@H](CNC1CCCCC1)COc1cccc2[nH]ccc12 | 50.8 | 8.87 | 26.1 | –
10 | OC(CNC1CCCCCC1)COc1cccc2[nH]ccc12 (configuration not stated) | 11.3 | 8.9 | 6.82 | –
11 | CC(C)NCC(O)COc1cccc2[nH]ccc12 (configuration not stated) | – | 9.76 | – | –
12 | OC(CCNC12CC3CC(CC(C3)C1)C2)COc1cccc2[nH]ccc12 (configuration not stated) | – | – | 76.1 | Emax [5]: 51.8%; EC50 [6]: 854 nM
13 | C[C@](O)(CNC1CCCCC1)COc1cccc2[nH]ccc12 | – | – | 1450 | –
14 | c1cc(OCCCNC2CCCCC2)c2cc[nH]c2c1 | – | – | 78.4 | Activity [4]: 31.3%
15 | O[C@@H](CNC1CCCCC1)COc1cccc2[nH]ccc12 | 6.68 | 7.52 | 1.33 | ED50 (Rattus norvegicus [7]): 2.5 mg/kg; Ki [8]: 3.75 nM; Activity (Rattus norvegicus [9]): 53%; Activity (Rattus norvegicus [10]): 92%; Activity (Rattus norvegicus [11]): 13%; Ki [12]: 2.37 nM; Activity (Rattus norvegicus [13]): 26%
16 | O[C@@H](CNC12CC3CC(CC(C3)C1)C2)COc1cccc2[nH]ccc12 | 4.65 | 6.38 | 3.89 | Ki [8]: 6.63 nM; Ki [12]: 7.92 nM
17 | CC(C)NCC(O)CCOc1cccc2[nH]ccc12 (configuration not stated) | – | – | 1770 | –
18 | OC(CNC12CC3CC(CC(C3)C1)C2)COc1cccc2[nH]ccc12 (configuration not stated) | 7.84 | 6.56 | 9.29 | –
19 | O[C@@H](CNC1C2CC3CC(C2)CC1C3)COc1cccc2[nH]ccc12 (some centres not stated) | 24 | 8.75 | 11.2 | –
20 | OC(CNC1CCCC1)COc1cccc2[nH]ccc12 (configuration not stated) | 35.5 | 11.8 | 10.6 | –
21 | c1cc(OCCCNC2CCCC2)c2cc[nH]c2c1 | 233 | 24.8 | 94.3 | –
22 | OC(CCOc1cccc2[nH]ccc12)CNC12CC3CC(CC(C3)C1)C2 (configuration not stated) | – | – | 551 | –
23 | OC(CCNC1CCCCC1)COc1cccc2[nH]ccc12 (configuration not stated) | – | – | 125 | Emax [5]: 45.6%; EC50 [6]: 394 nM
24 | OC(CNC1CCCCC1)COc1cccc2[nH]ccc12 (configuration not stated) | 9.83 | 9.88 | 3.58 | –
